In ChEMBL document CHEMBL1132255, “Structure-activity relationships for 5-substituted 1-phenylbenzimidazoles as selective inhibitors of the platelet-derived growth factor receptor” (J Med Chem, 1999):

Legend:
[1] = target: Fibroblast growth factor receptor 1 (Homo sapiens, UniProt P11362); assay: Inhibition of [32P]ATP incorporated (phosphorylation) into glutamate-tyrosine copolymer substrate by human fibroblast growth factor receptor 1
In short: (§1)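 Enzymes were intracellular tyrosine kinase domain fragments (human FGFR-1 […], mouse PDGFR-β […]), 60–75 ng per reaction, in 25 mM HEPES pH 7.4 with 150 mM NaCl, 10 mM MnCl₂, 0.2 mM sodium orthovanadate, Glu-Tyr (4:1) random copolymer substrate and varied inhibitor. Reactions were started with [³²P]ATP (0.4 μCi), run 10 min at 25 °C and stopped with 15% TCA. IC50 was taken as the concentration reducing ³²P incorporation into the copolymer.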

[2] = target: Platelet-derived growth factor receptor beta (Mus musculus, UniProt P05622); assay: Inhibition of [32P]ATP incorporated (phosphorylation) into glutamate-tyrosine copolymer substrate by mouse platelet-derived growth factor receptor beta; in short: as §1
[3] = target: T1, Platelet-derived growth factor receptor (PDGFr) (Rattus norvegicus, UniProt P20786+Q05030); assay: Inhibition of Platelet-derived growth factor receptor beta autophosphorylation in Rat aorta vascular smooth muscle cells(RAVSMC).
[4] = target: T1, Platelet-derived growth factor receptor (PDGFr); assay: Inhibition of Platelet-derived growth factor receptor beta autophosphorylation in Rat aorta vascular smooth muscle cells(RAVSMC)

Fibroblast growth factor receptor 1, sequence (P11362 whole entry, the tested form may be a part): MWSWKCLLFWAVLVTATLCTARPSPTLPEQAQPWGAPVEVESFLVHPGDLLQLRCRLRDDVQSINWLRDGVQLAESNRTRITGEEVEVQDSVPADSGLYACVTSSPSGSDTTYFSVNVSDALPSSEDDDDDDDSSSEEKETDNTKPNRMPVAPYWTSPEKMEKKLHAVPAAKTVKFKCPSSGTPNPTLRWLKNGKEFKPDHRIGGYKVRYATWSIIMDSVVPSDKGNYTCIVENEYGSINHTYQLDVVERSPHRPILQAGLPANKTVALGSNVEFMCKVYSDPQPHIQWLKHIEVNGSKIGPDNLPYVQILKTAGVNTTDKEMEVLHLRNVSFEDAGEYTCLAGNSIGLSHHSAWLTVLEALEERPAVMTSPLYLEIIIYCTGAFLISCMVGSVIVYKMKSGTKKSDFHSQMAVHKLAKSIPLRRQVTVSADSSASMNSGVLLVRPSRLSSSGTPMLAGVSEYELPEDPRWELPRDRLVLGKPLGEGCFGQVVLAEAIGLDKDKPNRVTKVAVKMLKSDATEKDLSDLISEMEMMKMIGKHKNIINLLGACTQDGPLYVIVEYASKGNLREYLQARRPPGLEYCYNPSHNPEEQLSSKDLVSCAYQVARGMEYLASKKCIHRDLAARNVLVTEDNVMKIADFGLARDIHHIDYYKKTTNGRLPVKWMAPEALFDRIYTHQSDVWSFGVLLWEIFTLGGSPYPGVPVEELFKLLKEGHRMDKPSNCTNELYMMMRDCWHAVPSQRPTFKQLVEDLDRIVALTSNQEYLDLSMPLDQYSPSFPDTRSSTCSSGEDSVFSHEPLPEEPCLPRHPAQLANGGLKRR
Platelet-derived growth factor receptor beta, sequence (P05622 whole entry): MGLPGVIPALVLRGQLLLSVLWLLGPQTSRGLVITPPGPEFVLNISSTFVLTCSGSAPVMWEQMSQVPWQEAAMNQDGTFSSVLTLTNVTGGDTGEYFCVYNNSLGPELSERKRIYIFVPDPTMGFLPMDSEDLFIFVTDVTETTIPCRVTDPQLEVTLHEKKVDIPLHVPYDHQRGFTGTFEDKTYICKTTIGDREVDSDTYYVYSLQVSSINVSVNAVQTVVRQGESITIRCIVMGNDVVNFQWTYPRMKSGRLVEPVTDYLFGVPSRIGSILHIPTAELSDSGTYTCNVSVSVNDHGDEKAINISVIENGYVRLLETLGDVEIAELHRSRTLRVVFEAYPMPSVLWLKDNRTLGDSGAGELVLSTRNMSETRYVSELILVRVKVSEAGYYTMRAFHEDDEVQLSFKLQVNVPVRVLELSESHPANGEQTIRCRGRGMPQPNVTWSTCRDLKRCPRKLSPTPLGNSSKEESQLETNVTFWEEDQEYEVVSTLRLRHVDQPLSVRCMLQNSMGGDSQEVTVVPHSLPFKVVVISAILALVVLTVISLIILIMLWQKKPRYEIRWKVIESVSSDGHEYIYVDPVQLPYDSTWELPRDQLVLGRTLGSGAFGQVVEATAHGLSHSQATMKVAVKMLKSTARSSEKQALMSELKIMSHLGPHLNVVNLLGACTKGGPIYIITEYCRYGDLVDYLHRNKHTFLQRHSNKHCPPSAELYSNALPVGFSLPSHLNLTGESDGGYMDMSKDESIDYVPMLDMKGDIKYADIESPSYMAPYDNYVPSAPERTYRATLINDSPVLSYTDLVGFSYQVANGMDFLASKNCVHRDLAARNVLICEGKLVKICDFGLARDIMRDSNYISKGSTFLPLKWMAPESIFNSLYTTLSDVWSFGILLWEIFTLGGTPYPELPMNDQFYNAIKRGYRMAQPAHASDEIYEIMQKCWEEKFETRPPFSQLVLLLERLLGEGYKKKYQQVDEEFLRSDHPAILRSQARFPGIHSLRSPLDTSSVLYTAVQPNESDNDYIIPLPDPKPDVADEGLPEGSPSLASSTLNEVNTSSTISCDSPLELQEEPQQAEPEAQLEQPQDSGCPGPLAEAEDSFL

| Compound | IC50 [1] | IC50 [2] | IC50 [3] | IC50 [4] |
| --- | --- | --- | --- | --- |
| COc1cc2ncn(-c3ccccc3)c2cc1CO | 11000 nM | 370 nM | – | – |
| C=CCc1c(O)ccc2c1ncn2-c1ccccc1 | > 50000 nM | > 50000 nM | – | – |
| COc1c(O)ccc2c1ncn2-c1ccccc1 | > 50000 nM | > 50000 nM | – | – |
| COc1ccc2c(c1)ncn2-c1ccc(N)cc1 | – | 280 nM | 1360 nM | – |
| OCC(O)COc1ccc2c(c1)ncn2-c1ccccc1 (stereo not drawn) | – | 310 nM | – | – |
| C=CCOc1ccc2c(ncn2-c2ccccc2)c1Br | > 50000 nM | > 50000 nM | – | – |
| c1ccc(-n2cnc3cc(OCC4CO4)ccc32)cc1 (stereo not drawn) | 18000 nM | 320 nM | – | – |
| C=CCOc1ccc2c(c1)ncn2-c1ccccc1 | – | 610 nM | – | – |
| COC(=O)c1cc2c(cc1OC)ncn2-c1ccccc1 | – | 870 nM | – | – |
| NCCOc1ccc2c(c1)ncn2-c1ccccc1 | – | 650 nM | – | – |
| CN(C)CCCOc1ccc2c(c1)ncn2-c1ccccc1 | – | 150 nM | – | – |
| c1ccc(-n2cnc3cc(SCCCN4CCOCC4)ccc32)cc1 | 24000 nM | > 50000 nM | – | – |
| Oc1cccc2c1ncn2-c1ccccc1 | – | 14000 nM | – | – |
| Oc1ccc2c(ncn2-c2ccccc2)c1Br | > 50000 nM | > 50000 nM | – | – |
| COc1cc2ncn(-c3ccccc3)c2cc1C=O | 25000 nM | 1000 nM | – | – |
| c1ccc(-n2cnc3cc(OCCN4CCOCC4)ccc32)cc1 | – | 730 nM | – | 790 nM |
| OCCCCOc1ccc2c(c1)ncn2-c1ccccc1 | – | 450 nM | – | – |
| CCOc1ccc2c(c1)ncn2-c1ccccc1 | 26000 nM | 240 nM | – | – |
| COc1ccc2c(ncn2-c2ccccc2)c1O | > 50000 nM | – | – | – |
| CCCOc1ccc2c(c1)ncn2-c1ccccc1 | – | 250 nM | – | – |
| CN(C)CCCCOc1ccc2c(c1)ncn2-c1ccccc1 | 6800 nM | 160 nM | – | – |
| COc1ccc2c(ncn2-c2ccccc2)c1OC | > 50000 nM | > 50000 nM | – | – |
| CSc1ccc2c(c1)ncn2-c1ccccc1 | 27000 nM | 740 nM | – | – |
| c1ccc(-n2cnc3cc(OCCCN4CCOCC4)ccc32)cc1 | – | 170 nM | – | – |
